SENP1 FRET inh – SENP1 (human) catalytic domain inhibition. Q9P0U3. recombinant SENP1 catalytic domain, CyPet-SUMO1-YPet FRET cleavage. 360,000 compounds, 0.21% hits. inhibition, % at 10 µM;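 active = inhibition at least 30% at 10 µM, raw YFP signal under a set limit, fluorescence ratio 0.5 to 1.5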;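 note: 0% = enzyme with DMSO and 100% = no enzyme wells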
Target sequence (Q9P0U3 419-644 limits assumed): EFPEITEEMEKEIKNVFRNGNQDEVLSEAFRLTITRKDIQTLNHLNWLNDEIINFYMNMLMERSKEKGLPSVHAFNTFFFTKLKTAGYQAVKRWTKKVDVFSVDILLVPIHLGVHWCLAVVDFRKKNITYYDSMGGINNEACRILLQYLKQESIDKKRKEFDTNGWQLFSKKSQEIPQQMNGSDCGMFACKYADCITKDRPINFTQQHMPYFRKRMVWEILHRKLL
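Controls: no-enzyme wells low, DMSO-plus-enzyme wells high control. Test system: human recombinant His6-tagged SENP1 catalytic domain enzyme. Reagent: SFCypet-SUMO1-SFYpet FRET protein substrate, 25 nM final. Doses: one dose per compound, 10 µM, 0.5% DMSO. Detection: FRET, CFP and YFP emission. Timing: 50 min reaction at room temperature.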
DSG3 Ab inh – blocks pemphigus antibody binding to human desmoglein-3 | binding (percent of control), % at 10 µM | P32926 | AID 588358 | 310,000 compounds, 0.48% hits | DSG3-coupled beads, scFv-anti-DSG3-GFP binding, flow cytometry; hits give low values;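 active = binding more than 3 SD below its plate's average and above zero; inconclusive = below that plate limit but binding exactly zero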;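 note: hits lower antibody fragment binding to DSG3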
HNF4A DNA FP – change in binding of human HNF4 alpha to DNA; 360,000 compounds, 0.3% hits; HNF4a-FITC DNA binding, fluorescence polarization, 1 h; activity change, % at 10 µM; P41235; in the data active = activity change above about 30%, passing the limit was not always enough
Cardio protect – myocardial damage modulation in H9c2 cells; H9c2 cardiomyocytes, H2O2 injury protection, ATPLite, 2 h; protection from H2O2 cell death, % at 20 µM; 360,000 compounds, 0.63% hits; AID 588492;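 active = compounds giving at least 50% protection of heart cells from peroxide-induced death in the single-dose screen, raw or plate-pattern-corrected value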;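 note: 0% = DMSO wells with peroxide and 100% = DMSO wells without peroxide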
Granule exo inh – blocks lytic granule exocytosis; 360,000 compounds, 0.66% hits; TALL-104 LAMP-1 surface exposure, flow cytometry; cells stimulated with thapsigargin and PMA; AID 651702; inhibition, % at 10 µM;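 active = inhibition above about 55%, limit read from the data; inconclusive = no clear call, values can overlap the other calls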
Myeloid diff 2 – compounds promoting myeloid differentiation; ER-HoxA9 myeloid progenitors, lysozyme-GFP differentiation, flow cytometry; calls only at 10 µM; 360,000 compounds, 1% hits;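 active = normalized GFP-positive differentiation at or above the plate's own cutoff, the solvent-only control mean plus 3 SD; inconclusive = no clear call, values can overlap the other calls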;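 note: cells exposed to compound for four days before flow analysis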
Exocytosis CP01 – blocks lytic granule exocytosis; AID 651954; TALL-104 cells, LAMP-1 externalization, flow cytometry; stimulated with PMA plus thapsigargin; shares compounds with Granule exo inh; 1,500 compounds, 11% hits; inhibition, % at 10 µM; in the data active = inhibition above about 60%;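 note: 0% = stimulated vehicle wells and 100% = unstimulated wells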
The depositor's hits bear a star; i = inactive; u = inconclusive; x = no result given; + = active, no number. Most compounds without a hit are left out; they make up all but 3% or so of the library.

SMILES	SENP1 FRET inh	DSG3 Ab inh	HNF4A DNA FP	Cardio protect	Granule exo inh	Myeloid diff 2	Exocytosis CP01
COc1ccc(N2CCN(C(=O)NCc3cccc(OC)c3)CC2)cc1	1	104	0	2	0	i	x
OCCN1CCN(CC(O)COc2ccc(C34CC5CC(CC(C5)C3)C4)cc2)CC1 (centres undefined)	-1	116	-2	-14	72*	+	79*
COc1ccc(CCNC(=O)C23CN(Cc4ccccc4)CC2C(c2ccc([N+](=O)[O-])cc2)=NO3)cc1 (centres undefined)	1	103	-3	-14	60*	i	-12
CN(Cc1ccc2ccccc2c1)C(=O)c1ccc(C(F)(F)F)cc1	1	101	-1	0	60*	i	-11
CC(=O)N1CN(C2CC(C)(C)NC(C)(C)C2)Cc2c1sc1c2CCCC1	0	105	-5	5	-3	i	x
CCOc1ccc(CN(C)CC(O)COC(c2ccc(OC)cc2)c2ccc(OC)cc2)cc1 (centres undefined)	-1	116	-4	-15	69*	i	4
O=S(=O)(Nc1cccc(S(=O)(=O)N2CCCCCC2)c1)c1ccccc1	2	102	-1	-6	74*	i	-5
Nc1ccc(C(=O)Nc2cccc(N)c2)cc1	1	87	-3	-4	-2	i	x
Cn1c(C(=O)NCCN2CCOCC2)cc2c(=O)n3ccccc3nc21	-112	107	4	0	-11	i	x
COc1ccc(C(=O)NCc2nnc(SCC(=O)Nc3nnc(C)s3)o2)cc1	9	89	1	-4	3	i	x
O=C(Nc1nc(-c2nc3ccccc3s2)cs1)c1ccc(S(=O)(=O)N2CCOCC2)cc1	3	98	-1	18	62*	i	8
O=C(O)c1cc(-c2ccc(/C=N/N3C(=O)C4C5C=CC(C6CC56)C4C3=O)o2)ccc1Cl (centres undefined)	-8	100	-4	-2	-10	i	x
Cc1cc(NC(C)c2ccccc2)n2ncc(-c3ccccc3)c2n1 (centres undefined)	0	100	4	-1	95*	i	18
COC(=O)c1cc(NC(=O)CN(c2ccccc2OC)S(=O)(=O)c2ccccc2)ccc1Cl	2	105	-3	25	68*	i	-9
COc1ccc(N2CCN(C(=O)c3ccc(Cn4nc(C)c([N+](=O)[O-])c4C)o3)CC2)cc1	1	x	-2	-4	-3	i	x
Oc1ccc(C[C@H]2CNCCN2CCc2cc(C(F)(F)F)cc(C(F)(F)F)c2)cc1	0	98	6	-6	-7	i	x
CC(=O)Nc1ccc2c(=O)n(-c3ccccc3)sc2c1	0	48*	-1	-29	69*	i	62*
Cc1ccc(-c2cc(C(=O)NCCCN3CCOCC3)c3ccc(Cl)c(C)c3n2)cc1	-1	114	3	4	-6	i	x
O=C(Nc1ccc(N2CCCC2)cc1)c1ccc(Cl)cc1Cl	3	103	3	-4	2	i	x
COC(=O)c1c(C)[nH]c(C(=O)CN2CCOCC2)c1C	4	107	-3	10	2	i	x
COc1ccc(CN(C)CC2CCCN(CCc3ccc(F)cc3)C2)cc1OC (centres undefined)	0	120	2	6	60*	i	-14
Fc1ccccc1NC(=S)Nn1cnnc1	2	x	0	-2	-4	i	x
COc1ccc(CN(C)C(=O)CCNS(=O)(=O)c2ccccc2)c(OC)c1	3	98	-2	1	4	i	x
Cc1cc2c(cc1C)CSC(c1c(O)ccc3ccccc13)SC2	1	99	-4	-40	76*	i	11
CN(Cc1ccccc1F)c1nc(-c2cccnc2)nc2ccccc12	-1	106	4	-19	100*	i	4
SMILES	SENP1 FRET inh	DSG3 Ab inh	HNF4A DNA FP	Cardio protect	Granule exo inh	Myeloid diff 2	Exocytosis CP01
O=c1[nH]c2ccccc2nc1-c1ccccc1	-4	100	2	-2	-2	i	x
COc1ccccc1C(=O)OCC(=O)NC(=O)NC1CCCC1	2	105	1	3	-1	i	x
COc1ccc(CC(=O)NCC2CCCN(Cc3ccc(OC(F)(F)F)cc3)C2)cc1 (centres undefined)	-2	109	-1	-3	66*	i	-12
CCCCOn1c(C)c(C(=O)OCC)c2c3nonc3ccc21	-7	103	2	-8	87*	i	36
NC(=O)CC[C@H](NC(=O)c1ccc(F)cc1)C(=O)OCC(=O)NCc1ccc(F)cc1	0	104	-2	9	57*	i	-14
COc1ccc(-c2cc(C(F)(F)F)n3nc(C(=O)Nc4c(C)n(C)n(-c5ccccc5)c4=O)cc3n2)cc1	-18	98	1	-2	0	i	x
CC(C)n1nccc1N(Cc1ccc(Cl)cc1)S(=O)(=O)c1ccccc1	-1	x	-1	-3	97*	i	2
COc1ccccc1C(=O)Nc1ccccc1SC(=O)c1ccccc1OC	0	95	0	-14	91*	i	33
O=S(=O)(Nc1cccc(S(=O)(=O)N2CCCC2)c1)c1ccc(F)cc1	-1	102	-4	2	3	i	x
CC(C)(C)C1CCC(OCC(O)CN2CCN(Cc3ccccc3)CC2)CC1 (centres undefined)	2	86	2	-9	72*	i	-3
CN(CCCC1CCCC1)C(=O)c1cc(COc2ccc(F)c(F)c2)on1	0	104	1	-4	68*	i	-11
CCOC(=O)[C@@H]1[C@H]2COc3ccccc3[C@@H]2N2C(=O)N(c3ccc(Cl)cc3)C(=O)[C@@]12C	0	103	1	-6	116*	i	-13
O=C(NCCN1CCc2ccccc2C1)C1CCN(S(=O)(=O)N2CCC3(CC2)OCCO3)CC1	-5	102	0	2	-2	i	x
COc1ccc(N2CC(C(=O)Nc3ccc(N4CCOCC4)cc3)CC2=O)cc1 (centres undefined)	4	107	2	-6	-5	i	x
Cc1cccc2c1-c1sc(C(=O)NCCCN3CCC(C)CC3)cc1CO2	-18	111	2	-2	79*	u	9
O=C(N/N=C/c1ccco1)c1cc([N+](=O)[O-])cc([N+](=O)[O-])c1	2	102	2	26	-3	i	x
Cn1cccc1C(=O)NC(=O)COC(=O)CNC(=O)CNC(=O)c1ccc(Cl)cc1Cl	-13	92	2	-7	-4	i	x
Cc1c(Cl)ccc2c(C(O)CBr)cc(-c3ccccc3)nc12 (centres undefined)	1	x	1	-17	64*	i	-14
COCCNC(=O)C1CCCN(Cc2ccc(C(C)C)cc2)CC1 (centres undefined)	-1	x	-2	-1	68*	i	-4
